Results: publication PMC4929832 (Nature, 2016)

Columns and labels:
EPH-A5 = EPH-A5 (Homo sapiens, UniProt P54756); assay: kinase panel; assay type: biochemical
[1] = test system: L858R/T790M/C797S mutant lung tumors (genetically engineered mice); assay: Mouse efficacy study, tumor volume by MRI; assay type: in vivo; details: EAI045 and cetuximab
Procedure, shortened: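 Transgenic lung tumors were induced at 6 weeks of age: exon19del/T790M mice by doxycycline diet, L858R/T790M/C797S mice by intranasal Ad-Cre. The test compound in 10% NMP/90% PEG-300 was given at 60 mg/kg daily by oral gavage. […] MRI ran at baseline and every 2 weeks, and tumor volume was quantified in 3D at 4 weeks. Cohorts were non-blinded and not randomized.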

RSK4 = RSK4 (Homo sapiens, UniProt Q9UK32); assay: kinase panel; assay type: biochemical
TYK2 = TYK2 (Homo sapiens, UniProt P29597); assay: kinase panel; assay type: biochemical
PKC-THETA = PKC-THETA (Homo sapiens, UniProt Q04759); assay: kinase panel; assay type: biochemical
TAOK3 = TAOK3 (Homo sapiens, UniProt Q9H2K8); assay: kinase panel; assay type: biochemical
CK1 = assay: kinase panel; assay type: biochemical; details: CK1, 1 μM
CDK9-CYCLINT1 = CDK9-CYCLINT1 (Homo sapiens, UniProt P50750); assay: kinase panel; assay type: biochemical
Histamine H1 receptor = Histamine H1 receptor (Homo sapiens, UniProt P35367); assay: Histamine H1 receptor assay; assay type: binding
PHK-GAMMA1 = PHK-GAMMA1 (Homo sapiens, UniProt Q16816); assay: kinase panel; assay type: biochemical
PHK-GAMMA2 = PHK-GAMMA2 (Homo sapiens, UniProt P15735); assay: kinase panel; assay type: biochemical
PPARgamma Receptor = PPARgamma Receptor (Homo sapiens, UniProt P37231); assay: PPARgamma Receptor agonist assay; assay type: cell-based
SYK = SYK (Homo sapiens, UniProt P43405); assay: kinase panel; assay type: biochemical
FGFR4 = FGFR4 (Homo sapiens, UniProt P22455); assay: kinase panel; assay type: biochemical
CK1-GAMMA2 = CK1-GAMMA2 (Homo sapiens, UniProt P78368); assay: kinase panel; assay type: biochemical
MAP4K5 = MAP4K5 (Homo sapiens, UniProt Q9Y4K4); assay: kinase panel; assay type: biochemical
CK1-EPSILON = CK1-EPSILON (Homo sapiens, UniProt P49674); assay: kinase panel; assay type: biochemical
DYRK1A = DYRK1A (Homo sapiens, UniProt Q13627); assay: kinase panel; assay type: biochemical
RON = RON (Homo sapiens, UniProt Q04912); assay: kinase panel; assay type: biochemical
MET = MET (Homo sapiens, UniProt P08581); assay: kinase panel; assay type: biochemical
MNK2 = MNK2 (Homo sapiens, UniProt Q9HBH9); assay: kinase panel; assay type: biochemical
SPHK2 = SPHK2 (Homo sapiens, UniProt Q9NRA0); assay: kinase panel; assay type: biochemical
Serotonin 5HT2A = Serotonin 5HT2A (Homo sapiens, UniProt P28223); assay: Serotonin 5HT2A calcium flux assay; assay type: cell-based
CLK3 = CLK3 (Homo sapiens, UniProt P49761); assay: kinase panel; assay type: biochemical
MSK1 = MSK1 (Homo sapiens, UniProt O75582); assay: kinase panel; assay type: biochemical
ITK = ITK (Homo sapiens, UniProt Q08881); assay: kinase panel; assay type: biochemical
TYRO3 = TYRO3 (Homo sapiens, UniProt Q06418); assay: kinase panel; assay type: biochemical
NEK6 = NEK6 (Homo sapiens, UniProt Q9HC98); assay: kinase panel; assay type: biochemical
PIM1 = PIM1 (Homo sapiens, UniProt P11309); assay: kinase panel; assay type: biochemical
KDR = KDR (Homo sapiens, UniProt P35968); assay: kinase panel; assay type: biochemical
EPH-B3 = EPH-B3 (Homo sapiens, UniProt P54753); assay: kinase panel; assay type: biochemical
LTK = LTK (Homo sapiens, UniProt P29376); assay: kinase panel; assay type: biochemical
PI3K-GAMMA = PI3K-GAMMA (Homo sapiens, UniProt P48736); assay: kinase panel; assay type: biochemical
TIE2 = TIE2 (Homo sapiens, UniProt Q02763); assay: kinase panel; assay type: biochemical
PASK = PASK (Homo sapiens, UniProt Q96RG2); assay: kinase panel; assay type: biochemical
ROCK2 = ROCK2 (Homo sapiens, UniProt O75116); assay: kinase panel; assay type: biochemical
CAMK2A = CAMK2A (Homo sapiens, UniProt Q9UQM7); assay: kinase panel; assay type: biochemical
IKK-EPSILON = IKK-EPSILON (Homo sapiens, UniProt Q14164); assay: kinase panel; assay type: biochemical
H1 receptor = H1 receptor (Homo sapiens, UniProt P35367); assay: H1 receptor calcium assay; assay type: cell-based
MELK = MELK (Homo sapiens, UniProt Q14680); assay: kinase panel; assay type: biochemical
TAK1-TAB1 = TAK1-TAB1 (Homo sapiens, UniProt O43318); assay: kinase panel; assay type: biochemical
CDK7 = CDK7 (Homo sapiens, UniProt P50613); assay: kinase panel; assay type: biochemical
Sequence of CDK7 (P50613 whole entry): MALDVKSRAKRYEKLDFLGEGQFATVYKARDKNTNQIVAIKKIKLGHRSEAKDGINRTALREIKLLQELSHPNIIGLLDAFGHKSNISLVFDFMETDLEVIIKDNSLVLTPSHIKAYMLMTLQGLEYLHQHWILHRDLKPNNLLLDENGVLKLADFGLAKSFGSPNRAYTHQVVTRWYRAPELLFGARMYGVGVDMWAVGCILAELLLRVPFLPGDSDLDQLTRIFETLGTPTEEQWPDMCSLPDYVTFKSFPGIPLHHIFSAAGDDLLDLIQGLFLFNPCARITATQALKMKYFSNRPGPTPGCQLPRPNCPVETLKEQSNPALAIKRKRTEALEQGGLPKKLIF
Sequence of CDK7 (P51946 whole entry partner): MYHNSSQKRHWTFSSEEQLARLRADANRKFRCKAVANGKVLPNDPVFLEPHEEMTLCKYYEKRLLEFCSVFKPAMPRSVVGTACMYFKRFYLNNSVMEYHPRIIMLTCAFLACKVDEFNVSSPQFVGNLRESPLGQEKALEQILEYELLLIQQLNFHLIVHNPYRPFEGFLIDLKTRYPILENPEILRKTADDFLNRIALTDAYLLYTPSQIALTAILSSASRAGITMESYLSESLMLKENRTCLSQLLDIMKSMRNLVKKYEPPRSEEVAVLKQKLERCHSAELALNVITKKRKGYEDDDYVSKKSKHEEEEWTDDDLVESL
Sequence of CDK7 (P51948 whole entry partner): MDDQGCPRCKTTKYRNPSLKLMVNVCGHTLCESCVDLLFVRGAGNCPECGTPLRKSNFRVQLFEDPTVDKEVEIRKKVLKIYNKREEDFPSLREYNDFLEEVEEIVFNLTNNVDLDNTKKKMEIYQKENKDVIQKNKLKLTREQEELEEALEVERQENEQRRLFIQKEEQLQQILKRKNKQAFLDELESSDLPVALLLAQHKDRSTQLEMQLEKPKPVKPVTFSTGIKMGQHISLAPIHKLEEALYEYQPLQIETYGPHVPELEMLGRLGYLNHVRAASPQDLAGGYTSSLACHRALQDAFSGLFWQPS

Sequence of TAOK3 (Q9H2K8 whole entry): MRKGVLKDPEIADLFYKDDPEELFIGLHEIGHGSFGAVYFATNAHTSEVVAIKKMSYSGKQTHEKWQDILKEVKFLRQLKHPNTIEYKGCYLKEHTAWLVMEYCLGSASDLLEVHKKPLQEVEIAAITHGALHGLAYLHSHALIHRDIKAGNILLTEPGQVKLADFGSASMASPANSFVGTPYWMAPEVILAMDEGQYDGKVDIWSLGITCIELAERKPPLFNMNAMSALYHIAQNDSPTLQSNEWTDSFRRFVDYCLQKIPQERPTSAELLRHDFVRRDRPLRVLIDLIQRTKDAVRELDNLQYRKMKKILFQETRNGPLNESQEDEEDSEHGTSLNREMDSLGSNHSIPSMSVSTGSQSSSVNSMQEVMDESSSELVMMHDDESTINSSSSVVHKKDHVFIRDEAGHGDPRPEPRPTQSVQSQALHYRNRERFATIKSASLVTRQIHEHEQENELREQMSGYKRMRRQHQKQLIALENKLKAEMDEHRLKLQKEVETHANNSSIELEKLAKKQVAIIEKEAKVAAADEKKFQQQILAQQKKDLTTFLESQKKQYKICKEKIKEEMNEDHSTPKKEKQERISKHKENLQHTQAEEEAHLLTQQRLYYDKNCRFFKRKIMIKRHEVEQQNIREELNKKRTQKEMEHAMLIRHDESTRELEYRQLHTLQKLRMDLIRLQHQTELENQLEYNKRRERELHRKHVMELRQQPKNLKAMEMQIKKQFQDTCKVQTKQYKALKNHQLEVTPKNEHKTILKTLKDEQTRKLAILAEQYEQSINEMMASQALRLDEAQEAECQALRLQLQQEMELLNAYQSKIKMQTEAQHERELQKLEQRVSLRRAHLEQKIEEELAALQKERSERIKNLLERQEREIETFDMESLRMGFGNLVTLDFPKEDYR
Sequence of IKK-EPSILON (Q14164 whole entry): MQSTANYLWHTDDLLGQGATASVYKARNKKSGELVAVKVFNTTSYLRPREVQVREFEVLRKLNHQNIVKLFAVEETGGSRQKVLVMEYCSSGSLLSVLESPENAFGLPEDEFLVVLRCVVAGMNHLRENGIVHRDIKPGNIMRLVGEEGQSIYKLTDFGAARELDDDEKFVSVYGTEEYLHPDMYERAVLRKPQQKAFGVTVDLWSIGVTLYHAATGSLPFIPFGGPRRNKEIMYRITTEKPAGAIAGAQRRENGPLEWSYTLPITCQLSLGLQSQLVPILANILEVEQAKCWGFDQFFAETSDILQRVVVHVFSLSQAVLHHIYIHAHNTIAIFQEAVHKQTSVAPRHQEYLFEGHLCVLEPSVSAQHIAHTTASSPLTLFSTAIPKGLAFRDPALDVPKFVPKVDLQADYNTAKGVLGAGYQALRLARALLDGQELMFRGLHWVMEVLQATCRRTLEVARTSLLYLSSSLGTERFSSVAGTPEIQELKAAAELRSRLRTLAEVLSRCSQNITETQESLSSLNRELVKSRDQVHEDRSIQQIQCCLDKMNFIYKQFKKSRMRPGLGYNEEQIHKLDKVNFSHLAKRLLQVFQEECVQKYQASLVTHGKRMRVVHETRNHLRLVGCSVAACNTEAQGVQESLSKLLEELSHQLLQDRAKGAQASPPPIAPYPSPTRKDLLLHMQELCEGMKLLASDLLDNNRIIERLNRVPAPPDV
Sequence of MNK2 (Q9HBH9 whole entry): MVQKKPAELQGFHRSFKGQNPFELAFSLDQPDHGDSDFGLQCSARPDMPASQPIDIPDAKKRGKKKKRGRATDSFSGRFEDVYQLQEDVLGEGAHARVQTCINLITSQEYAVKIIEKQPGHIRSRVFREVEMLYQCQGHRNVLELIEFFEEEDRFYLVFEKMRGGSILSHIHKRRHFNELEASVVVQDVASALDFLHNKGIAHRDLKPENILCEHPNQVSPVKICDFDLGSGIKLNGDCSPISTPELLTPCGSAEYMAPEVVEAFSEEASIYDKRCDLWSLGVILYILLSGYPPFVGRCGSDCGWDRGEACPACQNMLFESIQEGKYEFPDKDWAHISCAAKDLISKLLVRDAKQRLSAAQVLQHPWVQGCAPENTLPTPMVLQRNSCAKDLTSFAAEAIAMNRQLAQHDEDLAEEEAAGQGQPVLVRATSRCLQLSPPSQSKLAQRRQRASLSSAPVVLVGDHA
Sequence of EPH-A5 (P54756 25-1037): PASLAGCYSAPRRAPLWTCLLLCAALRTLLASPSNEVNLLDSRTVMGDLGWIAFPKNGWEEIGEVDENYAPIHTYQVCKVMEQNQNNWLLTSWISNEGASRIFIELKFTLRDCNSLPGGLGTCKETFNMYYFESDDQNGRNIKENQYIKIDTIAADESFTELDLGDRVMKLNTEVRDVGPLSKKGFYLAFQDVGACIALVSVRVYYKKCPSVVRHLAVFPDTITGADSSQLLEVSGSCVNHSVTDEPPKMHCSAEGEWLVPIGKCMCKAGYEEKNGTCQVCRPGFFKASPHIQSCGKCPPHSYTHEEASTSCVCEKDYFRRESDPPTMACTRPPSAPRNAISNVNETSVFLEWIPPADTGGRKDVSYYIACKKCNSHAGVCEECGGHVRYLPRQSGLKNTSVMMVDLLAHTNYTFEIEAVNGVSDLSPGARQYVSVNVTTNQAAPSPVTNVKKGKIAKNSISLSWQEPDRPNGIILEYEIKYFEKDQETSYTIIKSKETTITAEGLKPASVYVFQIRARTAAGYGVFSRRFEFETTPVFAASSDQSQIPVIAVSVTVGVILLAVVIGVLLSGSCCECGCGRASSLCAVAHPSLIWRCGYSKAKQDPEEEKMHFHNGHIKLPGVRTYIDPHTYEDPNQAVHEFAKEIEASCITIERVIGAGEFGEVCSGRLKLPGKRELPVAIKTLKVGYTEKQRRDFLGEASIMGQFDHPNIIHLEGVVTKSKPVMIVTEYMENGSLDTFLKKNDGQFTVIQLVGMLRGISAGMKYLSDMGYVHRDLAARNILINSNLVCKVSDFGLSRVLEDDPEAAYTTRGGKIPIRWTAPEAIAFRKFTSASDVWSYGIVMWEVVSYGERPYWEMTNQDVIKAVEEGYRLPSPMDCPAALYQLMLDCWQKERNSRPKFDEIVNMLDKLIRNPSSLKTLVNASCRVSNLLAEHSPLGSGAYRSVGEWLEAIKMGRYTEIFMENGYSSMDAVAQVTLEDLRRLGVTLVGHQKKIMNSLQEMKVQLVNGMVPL
Sequence of Serotonin 5HT2A (P28223 whole entry): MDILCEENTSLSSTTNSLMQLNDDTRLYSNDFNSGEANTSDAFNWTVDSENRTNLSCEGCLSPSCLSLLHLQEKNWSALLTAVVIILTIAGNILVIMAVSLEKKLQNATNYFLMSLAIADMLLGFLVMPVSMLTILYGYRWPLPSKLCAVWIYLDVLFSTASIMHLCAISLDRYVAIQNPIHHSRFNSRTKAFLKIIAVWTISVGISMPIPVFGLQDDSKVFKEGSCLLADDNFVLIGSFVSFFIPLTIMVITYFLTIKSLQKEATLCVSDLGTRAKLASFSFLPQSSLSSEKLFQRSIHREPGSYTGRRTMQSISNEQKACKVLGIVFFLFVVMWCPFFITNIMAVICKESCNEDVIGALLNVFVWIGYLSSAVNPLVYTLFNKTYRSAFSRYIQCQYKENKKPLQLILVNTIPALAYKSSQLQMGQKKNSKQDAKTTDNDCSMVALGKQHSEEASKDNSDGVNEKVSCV
Sequence of CAMK2A (Q9UQM7 whole entry): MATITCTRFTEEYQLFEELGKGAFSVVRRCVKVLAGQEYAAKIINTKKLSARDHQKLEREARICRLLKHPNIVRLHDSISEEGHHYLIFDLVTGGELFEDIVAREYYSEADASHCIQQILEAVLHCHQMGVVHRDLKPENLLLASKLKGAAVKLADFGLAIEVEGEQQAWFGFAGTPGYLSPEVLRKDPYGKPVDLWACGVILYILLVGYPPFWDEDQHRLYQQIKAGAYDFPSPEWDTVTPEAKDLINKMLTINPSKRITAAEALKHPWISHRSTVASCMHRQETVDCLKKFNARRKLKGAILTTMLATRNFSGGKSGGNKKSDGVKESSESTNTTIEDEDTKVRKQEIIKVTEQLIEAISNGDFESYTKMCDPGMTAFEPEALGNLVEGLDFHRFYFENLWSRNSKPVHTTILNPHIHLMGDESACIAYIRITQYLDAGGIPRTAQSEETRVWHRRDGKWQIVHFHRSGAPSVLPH

inhibition at 1 µM (EPH-A5): 4%
inhibition at 1 µM (RSK4): 0%
inhibition at 1 µM (TYK2): 0%
inhibition at 1 µM (PKC-THETA): 0%
inhibition at 1 µM (TAOK3): 0%
% inhibition (CK1): 0%
inhibition at 1 µM (CDK9-CYCLINT1): 6%
IC50 (Histamine H1 receptor): > 30 µM
inhibition at 1 µM (PHK-GAMMA1): 0%
inhibition at 1 µM (PHK-GAMMA2): 0%
IC50 (PPARgamma Receptor): > 30 µM
inhibition at 1 µM (SYK): 0%
inhibition at 1 µM (FGFR4): 0%
inhibition at 1 µM (CK1-GAMMA2): 0%
inhibition at 1 µM (MAP4K5): 13%
inhibition at 1 µM (CK1-EPSILON): 0%
inhibition at 1 µM (DYRK1A): 0%
inhibition at 1 µM (RON): 0%
inhibition at 1 µM (MET): 0%
inhibition at 1 µM (MNK2): 3%
inhibition at 1 µM (SPHK2): 0%
IC50 (Serotonin 5HT2A): > 30 µM
inhibition at 1 µM (CLK3): 0%
inhibition at 1 µM (MSK1): 0%
inhibition at 1 µM (ITK): 0%
inhibition at 1 µM (TYRO3): 0%
inhibition at 1 µM (NEK6): 0%
inhibition at 1 µM (PIM1): 0%
inhibition at 1 µM (KDR): 0%
inhibition at 1 µM (EPH-B3): 0%
inhibition at 1 µM (LTK): 1%
inhibition at 1 µM (PI3K-GAMMA): 0%
inhibition at 1 µM (TIE2): 0%
inhibition at 1 µM (PASK): 1%
inhibition at 1 µM (ROCK2): 0%
inhibition at 1 µM (CAMK2A): 2%
inhibition at 1 µM (IKK-EPSILON): 0%
IC50 (H1 receptor): > 30 µM
inhibition at 1 µM (MELK): 0%
inhibition at 1 µM (TAK1-TAB1): 0%
inhibition at 1 µM (CDK7): 0%
SMILES: O=C(Nc1nccs1)C(c1cc(F)ccc1O)N1Cc2ccccc2C1=O (stereo not drawn) [EAI045, 2-(5-fluoro-2-hydroxyphenyl)-2-(1-oxo-2,3-dihydro-1H-isoindol-2-yl)-N-(1,3-thiazol-2-yl)acetamide]
tumor response [1]: marked tumor shrinkage
